Series [1] has as its system C. neoformans. As to the kind of experiment: Mouse model of cryptococcosis, intranasal infection. Conditions: 1.2 mg/kg/day i.p. The class given is in vivo, mouse (CBA/J). Summed up: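 Mice (10 per group) were infected by nasal inoculation of 20 µl containing 5 × 10^5 C. neoformans. Test compound was given i.p. at 1.2 mg/kg/day in 100 µl PBS with 0.4% DMSO, starting 2 h after inoculation. Survival followed up to 60 days. Organs of survivors were homogenized in 10 ml PBS, diluted serially 1:10, plated on YPD, and incubated at 30°C for 72 h for CFU.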

A short description of series [2]: In vivo toxicity, blood work. More on the design: species or system mouse (CBA/J). Summed up: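 Female CBA/J mice, 4 weeks old: five received 1.2 mg/kg/day test compound for 60 days, and three controls received a daily solvent injection. On day 60, blood was collected into one K2EDTA tube and one plain tube allowed to clot.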
Series [3] concerns GlcCer synthesis in C. neoformans. Description: In vivo labeling with [3H]palmitate, TLC of GlcCer. Type of series: cell-based. Conditions: [3H]palmitate labeling.
The test system of series [4] is C. neoformans. Description: Synergism assay. The class given is cell-based.
Series [5] relates to C. neoformans. Description: Transmission electron microscopy, intracellular vesicles. Type of series: cell-based. Particulars: 4 µg/ml, 6 h; untreated 0.33 ± 0.36.
Series [6] concerns Candida spp. As to the kind of experiment: In vitro susceptibility. The class given is cell-based. Conditions: most Candida spp. examined. The procedure, abridged: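 Inoculum prepared per CLSI M27-A3. Plates incubated at 37°C with 5% CO2 for 24 to 96 h. MIC was the lowest concentration inhibiting 50% of growth versus the drug-free control. Minimum fungicidal concentration was also measured: serial dilutions from wells were plated on YPD agar, and MFC was the lowest concentration yielding three or fewer colonies (99% of inoculum killed).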

In series [7] the test system is C. neoformans. Description: Mouse model of cryptococcosis, intravenous infection. Type of series: in vivo, mouse (CBA/J). Conditions: 8 mice per group, vehicle 7.0 ± 1.1.
Series [8] concerns C. albicans SC 5314. As to the kind of experiment: Mouse model of invasive candidiasis. The class given is in vivo, mouse (CBA/J). Particulars: after 21 days of infection; 1.2 mg/kg/day i.p.; 8 mice per group. Summed up: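 Female CBA/J mice, 8 weeks old (8 per group), were infected i.v. with 100 µl containing 10^5 C. albicans SC-5314. Test compound was given i.p. at 1.2 mg/kg/day in 100 µl PBS with 0.4% DMSO immediately after inoculation; untreated mice received vehicle. Survival was monitored. Organs of survivors were homogenized in 10 ml PBS, diluted tenfold, and plated on YPD at 30°C for 72 h for CFU.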

Series [9] concerns sphingolipids of C. neoformans. Description: Sphingolipid profiling by TLC and LC-MS. Particulars: LC-MS; D0 data not shown. Type of series: cell-based.
Series [10] concerns C. neoformans cells. Description: In vitro killing assay. The class given is cell-based. The procedure, abridged: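 An overnight C. neoformans culture was washed in PBS and resuspended in HEPES-buffered YNB, pH 7.4. 2 × 10^4 cells were exposed to 1, 2 or 4 µg/ml test compound in 10 ml (0.4% DMSO final), at 37°C, 5% CO2, on a rotary shaker at 200 rpm. Aliquots taken at time points were diluted, plated on YPD, incubated 72 h at 30°C, and CFU counted.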

In series [11] the test system is J774 cells. Description: In vitro toxicity. Type of series: cell-based, murine. The procedure, abridged: (§1)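 J774.16 murine macrophages were kept in DMEM with 10% FBS and 1% pen-strep, and used until passage eight. At passage 7, 10^5 cells/well were allowed to adhere for 14 h. Test compound was then added at 0.1 to 100 µg/ml, with drug-free wells as controls. Incubation at 37°C, 5% CO2.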

A short description of series [12]: In vitro toxicity. Type of series: cell-based, murine. Particulars: mouse, J774.16 macrophage cells. The procedure, abridged:
as §1

Series [13] concerns C. neoformans cells. As to the kind of experiment: In vitro passages, development of resistance. The class given is cell-based. Conditions: 15 days of in vitro passages (120 generations), 10^6 cells/ml; data not shown.
Series [14] concerns P. murina. As to the kind of experiment: Murine pneumocystosis, CD4-depleted. The class given is in vivo, mouse (C3H/HeN). Particulars: 1.25 mg/kg/day. Summed up:
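Twelve mice were CD4-depleted with 300 µg GK 1.5 antibody i.p. on days 1, 3 and 7. They were infected by exposure to P. murina-infected mice, then given 100 µg GK 1.5 i.p. weekly for 6 weeks. Treatment followed at 1.25 or 12.5 mg/kg/day for 14 days, with GK 1.5 continued; controls received vehicle.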

Series [15] has as its system P. murina. Description: Murine pneumocystosis, corticosteroid-immunosuppressed. Type of series: in vivo, mouse (C3H/HeN). Particulars: mice immunosuppressed with corticosteroids. The procedure, abridged:
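Corticosteroid-immunosuppressed mice were infected with P. murina by cohousing with seed mice for 2 weeks. […] Treatment lasted 13 days. Lung homogenate slides were stained with Diff-Quik for trophic forms and cresyl echt violet for asci.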

Series [16] relates to GlcCer synthesis in J774.16 cells. As to the kind of experiment: Labeling of mammalian cells with [3H]palmitate, TLC of GlcCer. Type of series: cell-based, murine. Conditions: [3H]palmitate labeling, 6 h. Summed up: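 J774.16 macrophages (5 × 10^6 cells/ml) adhered for 14 h in six-well plates. They were exposed for 4 h to test compound at the concentrations used for the fungal labeling, then given 30 µCi/ml [3H]palmitic acid for a further 2 h.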

In series [17] the test system is Cryptococcus neoformans. Description: In vitro susceptibility testing. The class given is cell-based. Particulars: Cryptococcus neoformans.

In brackets after ≈: the same amount, converted by molar mass. A value given as a limit tells only on which side of the number the result lay.

Consider `O=C(NN=Cc1ccc(O)c(Br)c1)c1cccc(Br)c1` [D0, 3-bromo-N′-(3-bromo-4-hydroxybenzylidene) benzohydrazide], for which, in series [1], the “brain tissue burden (CFU)” value is recorded as “eradication of fungal cells”. Also, the “lung tissue burden (CFU)” value in series [1] is “decrease of fungal load”. Also, the “mice surviving C. neoformans infection” value in [1] (up to 60 days, 10 mice per group) was found to be 70%. In series [2] (after 60 days of treatment), the “all other blood parameters for liver and kidney function” value is recorded as “normal”. For the same compound, the tolerability in animals entry in series [2] (mouse, in vivo) is on record as “well tolerated”. In series [3], the “synthesis of GlcCer” value was “significantly inhibited”. Further, the interaction category result in series [4] (combined with caspofungin) was “additive (additive effect, FIC = 1)”; in series [4] (combined with fluconazole), “highly synergistic”; in [4] (combined with tunicamycin) it was “additive (additive effect, FIC = 1)”. Further, in [5], the “numbers of vesicles per square micrometer of cell surface area” value is listed as 0.93 ± 0.54. In series [6], the in vitro susceptibility result is reported as “resistant”. Further, in series [7] (1.2 mg/kg/day i.p.), the “survival, days postinfection” value came to 10.5 ± 4.2 days. In addition, the mice still alive in series [8] came out at 75%. For the same compound, in [9], the “levels of C18 hydroxyceramide and its desaturated and methylated forms” value was “decreased”. Further, the type of killing result in series [10] (time-kill assay, 37°C, 5% CO2, pH 7.4) is listed as “time-dependent killing”. The compound further returned a dead cells in series [10] (within 24 h) of 100%. This compound also showed an EC50/MIC80 selectivity index in [11] (J774 EC50 versus MIC) of more than 100. For the same compound, in series [11] (macrophage cell line), the “selectivity index (EC50/MIC ratio)” value was more than 50. In series [12], this compound showed a 50% effective concentration (EC50) at 48 h of 50 µg/mL (≈ 126 µM). In addition, the development of resistance result in series [13] is “did not develop resistance”. Besides, the survival result in series [14] is reported as “significantly improved survival”. For the same compound, the toxicity entry in [14] is “no apparent signs of toxicity”; in series [15] it was “some toxicity”. Further, in series [16], the “synthesis of mammalian GlcCer or other sphingolipids” value is “no significant changes”.
For the compound `C[C@@H]1[C@H](O)[C@@H](C)/C=C/C=C/C=C/C=C/C=C/C=C/C=C/[C@H](O[C@@H]2O[C@H](C)[C@@H](O)[C@H](N)[C@@H]2O)C[C@@H]2O[C@](O)(C[C@@H](O)C[C@@H](O)[C@H](O)CC[C@@H](O)C[C@@H](O)CC(=O)O[C@H]1C)C[C@H](O)[C@H]2C(=O)O` [amphotericin B, reference compound], in series [7] (1.2 mg/kg/day i.p.), the “survival, days postinfection” value came out at 23.5 ± 6.5 days.
In turn, `OC(Cn1cncn1)(Cn1cncn1)c1ccc(F)cc1F` [fluconazole, reference compound] registered an MIC in [17] of more than 64 µg/mL. Besides, the “survival, days postinfection” value in [7] (10 mg/kg/day i.p.) turned out to be 10 ± 2 days.

As a reminder, the EC50 is the concentration that produces a half-maximal response. Read a low EC50 as higher potency in that assay. Broadly, the MIC is the smallest concentration in the dilution series that meets the test's criterion for growth inhibition. Read a high MIC as a less susceptible organism.

The values are drawn from paper PMC4479701 (mBio, 2015).
